According to ChEMBL document CHEMBL1129428 (J Med Chem, 1996):

Experiments:
Mus musculus [1] = assay: Compound was tested for anticonvulsant activity after intraperitoneal injection into mice by using MES screen test after 1 hr; assay type: functional; conditions: ip
How it was run: (§1)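 Quantitative intraperitoneal mouse testing in the MES, scPTZ or rotorod neurotoxicity screens at the peak time given for each compound (0.25–2 h). ED50 or TD50 reported in mg/kg with 95% CI and slope (SE).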

Mus musculus [2] = assay: Anticonvulsant activity after intraperitoneal injection into mice measured in a maximal electroshock scree (MES) screen; assay type: functional
Rattus norvegicus [3] = assay: Compound was tested for anticonvulsant activity after Oral Administration into rat by using MES screen test after 4 hr; assay type: functional
How it was run: (§2)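 Rats dosed orally, typically at 50 mg/kg first, then mostly 12.5 mg/kg (some compounds at 30 mg/kg), and tested by maximal electroshock. Four rats per compound, scored at 0.25, 0.5, 1, 2 and 4 h as the number of rats protected out of 4.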

Rattus norvegicus [4] = assay: Compound was tested for anticonvulsant activity after Oral Administration into Rats by using MES screen test after 2h,dose 12.5 mg/kg; number of rats out of four which were protected; assay type: functional
How it was run: (§3)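 Rats received the compound orally. […] Rats were tested in the MES screen at 0.25, 0.5, 1, 2 and 4 h. Each value is the number of rats protected out of 4. The test followed NINDS procedures.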

Mus musculus [5] = assay: Anticonvulsant activity after intraperitoneal injection into mice by using MES screen test after 0.5 hr; assay type: functional
Mus musculus [6] = assay: Anticonvulsant activity after intraperitoneal injection into mice by using scPTZ screen after 0.5 hr; assay type: functional
Rattus norvegicus [7] = assay: Compound was tested for anticonvulsant activity after Oral Administration into Rats by using MES screen test after 1h,dose 12.5 mg/kg; number of rats out of four which were protected; assay type: functional; how it was run: as §3
Mus musculus [8] = assay: Compound was tested for anticonvulsant activity after intraperitoneal injection into mice by using scPTZ screen test after 1 hr; assay type: functional; conditions: ip; how it was run: as §1
Rattus norvegicus [9] = assay: Compound was tested for anticonvulsant activity after Oral Administration into Rats by using MES screen test after 4h,dose 12.5 mg/kg; number of rats out of four which were protected; assay type: functional; how it was run: as §3
Rattus norvegicus [10] = assay: Compound was tested for anticonvulsant activity after Oral Administration into Rats by using MES screen test after 0.25h,dose 12.5 mg/kg; No activity was demonstarted; assay type: functional, organism-based; design: dose 12.5 mg/kg; how it was run: as §3
Rattus norvegicus [11] = assay: Anticonvulsant activity after oral administration into rats; assay type: functional; design: concentration or dose not given beside the values
[12] = Compound was tested for toxicity after intraperitoneal injection into mice by using neurotoxicity screen test after 2 hr; assay type: organism-based; conditions: mouse, in vivo, ip; how it was run: as §1
Mus musculus [13] = assay: Toxicity after intraperitoneal injection into mice by using toxicity screen test after 0.5 hr; assay type: organism-based; conditions: in vivo, ip
How it was run: (§4)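 Mice injected intraperitoneally at 30, 100 and 300 mg/kg and examined 0.5 and 4 h afterwards. Each entry is the minimum dose giving activity (MES protection, scPTZ protection, or rotorod failure for neurotoxicity) in half or more of the mice. Activity is called absent if nothing occurs at 300 mg/kg.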

Mus musculus [14] = assay: Anticonvulsant activity after intraperitoneal injection into mice by using scPTZ screen test after 4 hr; assay type: functional
Rattus norvegicus [15] = assay: Compound was tested for anticonvulsant activity after Oral Administration into Rats by using MES screen test after 4h,dose 30 mg/kg; number of rats out of four which were protected; assay type: functional; how it was run: as §3
Rattus norvegicus [16] = assay: Compound was tested for anticonvulsant activity after Oral Administration into Rats by using MES screen test after 0.25h,dose 30 mg/kg; number of rats out of four which were protected; assay type: functional; how it was run: as §3
Rattus norvegicus [17] = assay: Compound was tested for anticonvulsant activity after Oral Administration into Rats by using MES screen test after 1h,dose 30 mg/kg; number of rats out of four which were protected; assay type: functional; how it was run: as §3
Mus musculus [18] = assay: Compound was tested for toxicity after intraperitoneal injection into mice by using toxicity screen test after 4 hr; assay type: organism-based; conditions: in vivo, ip; how it was run: as §4
Rattus norvegicus [19] = assay: Compound was tested for anticonvulsant activity after Oral Administration into Rats by using MES screen test after 2h,dose 30 mg/kg; number of rats out of four which were protected; assay type: functional; how it was run: as §3
Rattus norvegicus [20] = assay: Compound was tested for anticonvulsant activity after Oral Administration into Rats by using MES screen test after 0.5h,dose 30 mg/kg; number of rats out of four which were protected; assay type: functional; how it was run: as §3
Rattus norvegicus [21] = assay: Compound was tested for anticonvulsant activity after Oral Administration into Rats by using MES screen test after 1h,dose 12.5 mg/kg; No activity was demonstarted; assay type: functional, organism-based; design: dose 12.5 mg/kg; how it was run: as §3
Rattus norvegicus [22] = assay: Compound was tested for anticonvulsant activity after Oral Administration into Rats by using MES screen test after 0.5h,dose 12.5 mg/kg; No activity was demonstarted; assay type: functional, organism-based; design: dose 12.5 mg/kg; how it was run: as §3
Rattus norvegicus [23] = assay: Compound was tested for anticonvulsant activity after Oral Administration into Rats by using MES screen test after 2h,dose 12.5 mg/kg; No activity was demonstarted; assay type: functional, organism-based; design: dose 12.5 mg/kg; how it was run: as §3
Rattus norvegicus [24] = assay: Compound was tested for anticonvulsant activity after Oral Administration into Rats by using MES screen test after 0.25h,dose 12.5 mg/kg; number of rats out of four which were protected; assay type: functional; how it was run: as §3
Rattus norvegicus [25] = assay: Compound was tested for anticonvulsant activity after Oral Administration into rat by using MES screen test after 2 hr; assay type: functional; how it was run: as §2
Rattus norvegicus [26] = assay: Compound was tested for anticonvulsant activity after Oral Administration into Rats by using MES screen test after 0.25h,dose 30 mg/kg; No activity was demonstarted; assay type: functional, organism-based; design: dose 30 mg/kg; how it was run: as §3

Row | SMILES | Dose (Mus musculus [2]) | Activity (Rattus norvegicus [4]) | Dose (Mus musculus [5]) | Dose (Mus musculus [6]) | Activity (Rattus norvegicus [9]) | Activity (Rattus norvegicus [10]) | Dose (Mus musculus [13]) | Dose (Mus musculus [14]) | Activity (Rattus norvegicus [15]) | Activity (Rattus norvegicus [17]) | Dose (Mus musculus [18]) | Activity (Rattus norvegicus [19]) | Activity (Rattus norvegicus [20]) | Activity (Rattus norvegicus [21]) | Activity (Rattus norvegicus [22]) | Activity (Rattus norvegicus [23]) | also measured
1 | NC(=O)N/N=C\c1ccc(Oc2cccc(F)c2F)cc1 | 100 mg/kg | 4 | 100 mg/kg | 300 mg/kg | 4 | No activity |  |  |  |  |  |  |  |  |  |  | ED50 (Mus musculus [1]): 45.8 mg/kg; ED50 (Rattus norvegicus [3]): 6.15 mg/kg; Activity (Rattus norvegicus [7]): 4; ED50 (Mus musculus [8]): > 350 mg/kg; Activity (Rattus norvegicus [11]): 3; TD50 at 2 h [12]: 293 mg/kg
2 | Cc1cccc(C)c1Oc1ccc(/C=N/NC(N)=O)cc1 | 100 mg/kg |  | 30 mg/kg | 30 mg/kg |  |  | 300 mg/kg | 100 mg/kg | 4 | 4 | 300 mg/kg | 4 | 4 |  |  |  | Activity (Rattus norvegicus [16]): 1
3 | NC(=O)N/N=C\c1ccc(Oc2ccncc2)cc1 | 300 mg/kg |  |  |  | 2 | No activity |  |  |  |  |  |  |  | No activity | No activity | No activity | 
4 | NC(=O)N/N=C\c1ccc(OC(=O)c2ccc(Cl)cc2)cc1 | 300 mg/kg |  |  |  | 2 |  |  |  |  |  |  |  |  |  | No activity | No activity | Activity (Rattus norvegicus [7]): 1; Activity (Rattus norvegicus [24]): 1
5 | C/C(=N/NC(N)=O)c1ccccc1Oc1ccc(F)cc1 |  |  |  |  |  |  |  |  | 2 | 3 |  | 3 | 1 |  |  |  | ED50 (Rattus norvegicus [25]): 43.4 mg/kg; Activity (Rattus norvegicus [16]): 1
6 | CC/C(=N/NC(N)=O)c1ccc(Sc2ccccc2)cc1 | 30 mg/kg |  | 30 mg/kg | 100 mg/kg |  |  | 100 mg/kg | 100 mg/kg | 4 | 4 | 100 mg/kg | 3 | 3 |  |  |  | Activity (Rattus norvegicus [26]): No activity; ED50 (Rattus norvegicus [25]): 18.6 mg/kg
7 | C/C(=N/NC(N)=O)c1ccc(Sc2ccc(C)cc2)cc1 | 100 mg/kg | 3 | 100 mg/kg | 100 mg/kg | 4 | No activity |  |  |  |  |  |  |  | No activity | No activity |  | 
8 | N=C(N)N/N=C/c1ccc(Oc2ccc(F)cc2)cc1 | 30 mg/kg | 1 | 300 mg/kg | 30 mg/kg | 2 | No activity | 100 mg/kg |  |  |  | 100 mg/kg |  |  | No activity | No activity |  | 
9 | NC(=O)N/N=C\c1ccc(Oc2ccc(-c3ccccc3)cc2)cc1 | 300 mg/kg | 3 |  |  | 1 | No activity |  | 300 mg/kg |  |  | 300 mg/kg |  |  | No activity | No activity |  | 
10 | NC(=O)N/N=C\c1ccc(OC(=O)c2ccccc2)cc1 | 300 mg/kg |  |  |  |  | No activity |  |  |  |  |  |  |  | No activity | No activity | No activity | 
